Assay results published in ChEMBL document CHEMBL1130028, “A comparison of structure-activity relationships between spermidine and spermine analogue antineoplastics” (J Med Chem, 1997).
pIC50, pKi: −log10 of the molar value.

What was measured:
[1] = Effect on ornithine decarboxylase (ODC) tested at 1 uM at 4 hour in L1210 cells; type: functional, Mus musculus
In short: (§1)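 L1210 cells were exposed to 1 μM analogue, for 4 h (ODC) or 6 h (AdoMetDC). Activity was measured as 14CO2 released from [14C]carboxyl-labelled L-ornithine (ODC) or S-adenosyl-L-methionine (AdoMetDC) and given as percent of untreated control. Each run included DEHSPM-treated positive controls. Values are the mean of at least three experiments.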

L1210 [2] = assay: Percentage of putrescine (after 48 hr exposure to 100 uM) in L1210 cells.; type: functional, Mus musculus
In short: (§2)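 Log-phase L1210 cells were treated for 48 h with analogue at two concentrations. Cells were washed twice in cold RPMI-1640 and extracted with 0.6 N HClO4. Putrescine, spermidine and spermine were quantified by HPLC of dansyl derivatives and given as percent of untreated controls. Runs were in triplicate with untreated controls.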

L1210 [3] = assay: Percentage of putrescine after 48 hr exposure to the compound (500 uM ) in L1210 cells; type: functional, Mus musculus; in short: as §2
L1210 [4] = assay: Growth inhibitory activity against L1210 cells (48h); type: functional, cell-based; settings: Mus musculus, L1210, 48 h
In short: (§3)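 Murine L1210 leukemia cells were kept in log growth in RPMI-1640 with 10% fetal calf serum or NuSerum, HEPES-MOPS buffer and 1 mM aminoguanidine. IC50 is the concentration giving 50% of untreated control growth, as the mean of at least two experiments.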

L1210 [5] = assay: Growth inhibitory activity against L1210 cells (96h); type: functional, cell-based; settings: Mus musculus, L1210, 96 h; in short: as §3
[6] = molecular target: Spermidine/spermine N(1)-acetyltransferase (SAT) (Mus musculus) (UniProt Q6P8J2+P48026); assay: Effect on Spermidine/Spermine-Acetyltransferase (SSAT ) at 10 uM at 48 hour in L1210 cells; type: functional, cell-based
Chain of Spermidine/spermine N(1)-acetyltransferase (SAT) (Mus musculus) (P48026 whole entry, looked up): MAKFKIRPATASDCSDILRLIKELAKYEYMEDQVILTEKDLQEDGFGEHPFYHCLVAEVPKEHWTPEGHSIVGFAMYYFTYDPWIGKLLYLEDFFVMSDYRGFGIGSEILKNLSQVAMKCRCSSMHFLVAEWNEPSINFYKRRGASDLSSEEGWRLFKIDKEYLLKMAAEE
Chain of Spermidine/spermine N(1)-acetyltransferase (SAT) (Mus musculus) (Q6P8J2 whole entry, looked up): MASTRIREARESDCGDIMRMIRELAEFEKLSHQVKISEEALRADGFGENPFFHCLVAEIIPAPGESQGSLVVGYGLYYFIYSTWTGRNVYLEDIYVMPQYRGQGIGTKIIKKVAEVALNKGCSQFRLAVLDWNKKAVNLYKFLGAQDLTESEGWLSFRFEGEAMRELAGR
In short: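 L1210 cells were exposed to 10 μM triamine for 48 h. SSAT activity was taken as [14C]N1-acetylspermidine formed from spermidine and [14C]acetyl-CoA, given as percent of untreated control. DENSPM-treated cells served as positive control. Values are the mean of at least three experiments.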

[7] = Binding affinity values for polyamine transporter was determined
[8] = molecular target: T1, S-adenosylmethionine decarboxylase proenzyme 1 (Mus musculus) (UniProt P0DMN7); assay: Effect on S-Adenosyl-methionine decarboxylase (AdoMetDC) tested at 1 uM at 6 hour in L1210 cells; type: functional, cell-based; in short: as §1
T1 sequence (whole entry): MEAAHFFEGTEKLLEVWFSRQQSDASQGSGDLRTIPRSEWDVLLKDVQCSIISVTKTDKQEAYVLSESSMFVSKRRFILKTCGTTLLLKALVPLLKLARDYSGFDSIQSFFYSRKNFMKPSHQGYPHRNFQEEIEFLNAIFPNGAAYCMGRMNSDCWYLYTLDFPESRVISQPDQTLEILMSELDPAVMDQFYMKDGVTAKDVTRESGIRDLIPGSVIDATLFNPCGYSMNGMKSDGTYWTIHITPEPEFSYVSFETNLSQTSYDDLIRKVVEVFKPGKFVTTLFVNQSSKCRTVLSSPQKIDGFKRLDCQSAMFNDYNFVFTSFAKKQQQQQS

L1210 [9] = assay: Intracellular levels in L1210 cells following 500 uM exposure.; type: functional, Mus musculus
In short: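 L1210 cells were grown 48 h in medium containing 500 μM analogue. Cellular contents were analysed by HPLC of dansyl derivatives and given as pmol/10^6 cells, as parent drug and metabolites with the % of total drug in the cell.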

L1210 [10] = assay: Percentage of spermidine (after 48 hr exposure to 100 uM) in L1210 cells.
L1210 [11] = assay: Percentage of spermidine (after 48 hr exposure to 500 uM) in L1210 cells.
L1210 [12] = assay: Percentage of spermine (after 48 hr exposure to 500 uM) in L1210 cells.; type: functional, Mus musculus; in short: as §2
L1210 [13] = assay: Percentage of spermine (after 48 hr exposure to 100 uM) in L1210 cells.; type: functional, Mus musculus; in short: as §2

Row | Compound | ODC [1] [%] | Polyamine (L1210 [2]) [%] | Polyamine (L1210 [3]) [%] | pIC50 (L1210 [4]) | pIC50 (L1210 [5]) | SSAT [6] [%] | pKi [7] | AdoMetDC [8] [%] | Picoequivalents of amine/10e6 cells (L1210 [9]) | Spermidine % (L1210 [10]) [%] | Spermidine % (L1210 [11]) [%] | Polyamine (L1210 [12]) [%] | Polyamine (L1210 [13]) [%]
1 | NCCCCNCCCN [SPERMIDINE] | 16 | 0 | 0 | < 4.00 | < 4.00 | 160 | 5.66 | 43 |  |  |  |  | 
2 | CNCCCCNCCCCNC | 20 | 0 | 0 | < 4.00 | 6.05 | 510 | 5.26 | 86 | 20340 | 3 | 0 |  | 
3 | CCCNCCCCNCCCCNCCC | 86 | 0 | 0 | < 4.00 | 5.22 | 420 | 4.17 | 123 | 15990 | 19 | 7 |  | 
4 | CNCCCCNCCCNC | 22 | 0 | 0 | < 4.00 | 5.77 | 270 | 5.29 | 68 | 16090 | 5 | 0 | 54 | 58
5 | CCCNCCCNCCCNCCC | 100 | 70 | 68 | < 4.00 | 4.22 | 220 | 3.90 | 99 | 15010 | 76 | 71 |  | 96
6 | CCCNCCCCNCCCCN | 20 | 0 | 0 | 4.00 | 6.22 | 570 | 5.30 | 59 | 20550 | 2 | 0 | 66 | 82
7 | CCCNCCCCCNCCCCNCCC | 83 | 0 | 0 | 4.00 | 5.92 | 80 | 4.12 | 86 | 15150 | 40 | 31 |  | 
8 | NCCCCCNCCCCN | 19 | 0 |  | < 4.00 | 6.74 | 410 | 5.85 | 57 |  | 1 | 0 | 35 | 53
9 | CCCNCCCNCCCN | 33 | 0 | 0 | < 4.00 | 4.00 | 470 | 4.48 | 38 | 17710 | 29 | 15 | 49 | 56
10 | CCCNCCCCCNCCCCCNCCC | 73 | 59 | 51 | < 4.00 | 5.22 | 90 | 4.06 | 123 | 13910 | 73 | 69 |  | 97
11 | CCCNCCCCNCCCN | 14 | 0 | 0 | < 4.00 | 4.26 | 500 | 5.07 | 64 | 19590 | 33 | 16 | 95 | 
12 | NCCCCNCCCCN | 11 | 0 |  | < 4.00 | 5.52 | 430 | 5.47 | 54 |  | 4 | 2 | 21 | 32
13 | CCNCCCNCCCCN | 10 | 0 | 0 | < 4.00 | 5.40 | 430 | 5.07 | 58 | 16990 | 25 | 14 | 53 | 80
14 | NCCCCCNCCCCCN | 16 | 0 | 0 | 4.00 | 6.40 | 90 | 4.85 | 88 |  | 0 | 0 | 20 | 33
15 | CNCCCNCCCNC | 17 | 0 | 0 | < 4.00 | 5.32 | 250 | 4.22 | 41 | 18400 | 9 | 6 | 48 | 58
16 | CCNCCCNCCCN | 42 |  |  | < 4.00 | < 4.00 | 390 | 4.47 | 58 |  |  |  |  | 
